Source: PubChem BioAssay
EBI2 antag – blocks human EBI2 receptor beta-arrestin signaling. P32249. 0.81% of 360,000 active. AID 651636. EBI2 beta-arrestin recruitment, luminescence, 7a,25-OHC stimulated. inhibition, % at 5 µM; in the data active = inhibition above about 38%;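 also: enzyme fragment complementation signal reports receptor beta-arrestin coupling in cells; 0% = agonist plus DMSO wells and 100% = wells without agonist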
Target sequence (P32249 whole entry, looked up, the tested form may be a part): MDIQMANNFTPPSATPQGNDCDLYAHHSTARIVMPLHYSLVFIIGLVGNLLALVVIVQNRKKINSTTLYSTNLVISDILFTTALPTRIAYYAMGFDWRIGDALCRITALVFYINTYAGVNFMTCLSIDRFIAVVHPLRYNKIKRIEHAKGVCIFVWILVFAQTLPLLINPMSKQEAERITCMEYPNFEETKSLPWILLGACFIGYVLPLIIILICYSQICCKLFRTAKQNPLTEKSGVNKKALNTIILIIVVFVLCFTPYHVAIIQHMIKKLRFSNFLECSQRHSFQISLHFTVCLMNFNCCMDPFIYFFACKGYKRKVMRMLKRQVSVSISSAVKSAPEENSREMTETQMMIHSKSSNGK
GRIN3A LBD mod – modulators (binders) of human NR3A ligand-binding domain; NR3A LBD differential scanning fluorimetry, Tm shift; 0% = protein alone, 100% = glycine-bound protein; Tm shift relative to glycine control, % at 25 µM; 2.5% of 340,000 active;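 active = melting temperature shift of at least 10% of the positive control shift, at one fixed dose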
MPTP block – blocks calcium-induced mitochondrial swelling | isolated mouse mitochondria, Ca2+ swelling absorbance, 30 min | inhibition, % at 10 µM | 1.4% of 360,000 active;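 active = inhibition of 50% or more, scaled per plate between neutral and stimulator controls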;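 also: 0% = DMSO wells given calcium and 100% = 1 mM EGTA wells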
SENP1 FRET inh – SENP1 (human) catalytic domain inhibition. Q9P0U3. recombinant SENP1 catalytic domain, CyPet-SUMO1-YPet FRET cleavage. inhibition, % at 10 µM. 0.21% of 360,000 active. AID 624204;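 active = inhibition at least 30% at 10 µM, raw YFP signal under a set limit, fluorescence ratio 0.5 to 1.5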;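 also: 0% = enzyme with DMSO and 100% = no enzyme wells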
Target sequence (Q9P0U3 419-644 limits assumed): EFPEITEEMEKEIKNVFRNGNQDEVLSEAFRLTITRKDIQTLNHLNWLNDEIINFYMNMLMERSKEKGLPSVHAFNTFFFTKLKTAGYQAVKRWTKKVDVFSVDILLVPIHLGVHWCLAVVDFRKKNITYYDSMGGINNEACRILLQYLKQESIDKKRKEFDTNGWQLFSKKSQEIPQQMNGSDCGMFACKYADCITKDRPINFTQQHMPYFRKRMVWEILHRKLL
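Compound: 10 µM single point, 0.5% DMSO; Test system: hSENP1 catalytic domain, recombinant; Timing: 50 min reaction at room temperature; Technique: FRET, CFP and YFP emission; Control set: no-enzyme wells low, DMSO-plus-enzyme wells high control.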
The depositor's hits bear a star; . = not tested or not shown. This is a sample that favours compounds with a hit; in the whole collection about 4.4% have one here.

SMILES | EBI2 antag | GRIN3A LBD mod | MPTP block | SENP1 FRET inh
O=c1cc(-c2ccc(O)c(-c3c(O)cc(O)c4c(=O)cc(-c5ccc(O)cc5)oc34)c2)oc2cc(O)cc(O)c12 | 7.6 | 18.1* | 14.1 | 3.5
NC1=NC[C@H](Cc2ccc(O)cc2)N1CC1CCCCC1 | -4.5 | 5.1 | -0.5 | -3.8
CCn1nc(C(=O)OCC(=O)c2ccc(F)cc2)c2ccccc2c1=O | 1.4 | -0.9 | -1.3 | 0.4
CN(C)c1nc(N/N=C/c2ccccc2O)nc(Nc2ccc(F)cc2)n1 | 34.0 | 37.6* | -3.0 | 0.2
c1ccc(-c2cn(-c3ccccc3)c3ncnc(N4CCCCC4)c23)cc1 | -0.6 | 2.6 | 25.8 | 1.2
O=C(COC(=O)CC(c1ccccc1)c1ccccc1)NCc1ccc(Cl)cc1 | 33.4 | -16.9 | 1.1 | 3.5
CCCCNc1c(-c2cccc(-c3cc(C(C)=O)cs3)c2)nc2ccc(C)cn12 | -11.5 | -10.7 | 11.2 | 6.9
CCSc1ncc(Cl)c(C(=O)Nc2ccccc2Cl)n1 | -7.1 | 2.7 | 0.5 | 1.8
CS(=O)(=O)Nc1ccc(C(=O)Nc2cccc([N+](=O)[O-])c2)cc1 | -4.5 | 20.7* | 0.6 | 1.0
C[C@H]1CN([C@@H](C)CO)C(=O)CCCn2nncc2CO[C@@H]1CN(C)C(=O)Nc1cccc2ccccc12 | 0.0 | . | 1.0 | -1.7
CCc1ccc(N(CC(=O)NCc2ccc3c(c2)OCO3)C(=O)c2csnn2)cc1 | 21.0 | 1.9 | 2.2 | 2.3
O=P1(c2ccccc2)C=Cn2c1cc1c2CCCC1 (stereo not drawn) | -10.3 | -0.7 | 0.2 | 1.8
Cc1ccc2oc(=O)c3cnn(CC(=O)NCCC(C)C)c3c2c1 | 4.3 | 12.8* | 1.6 | 1.4
Oc1c(C(c2ccc(Cl)cc2)N2CCCC2)cc(Cl)c2cccnc12 (stereo not drawn) | 9.2 | -9.2 | 3.7 | 2.9
O=C(CSc1nnc(Cc2ccccc2)o1)N1CCCc2ccccc21 | 11.5 | -0.5 | -0.8 | 2.1
CCc1cc(-c2n[nH]c(C)c2-c2ccccc2Cl)c(O)cc1OC | -2.3 | 13.2* | 1.0 | -0.3
COC(=O)CSc1nc2ccc(NC(=O)CSc3nnnn3Cc3ccccc3)cc2s1 | -2.0 | -5.7 | 0.4 | 0.4
CC1(C)CC2CC(C)(CN2C(=O)COC(=O)c2cccc([N+](=O)[O-])c2)C1 (stereo not drawn) | -5.6 | 11.2* | -0.6 | 0.5
O=C(Nc1nccs1)C1CCN(S(=O)(=O)c2ccc3c(c2)OCCCO3)CC1 | -14.3 | 13.7* | -1.2 | 0.0
CCCCS(=O)(=O)CC(COc1ccccc1)OC(=O)c1ccccc1 (stereo not drawn) | 10.0 | 13.6* | -0.7 | 0.9
CCc1nc(SCC(=O)Nc2ccc(OC)cc2[N+](=O)[O-])n[nH]1 | -3.8 | 2.3 | 2.4 | 0.7
O=C(CSc1ccccc1)Nc1nnc(COc2ccc(Cl)cc2)s1 | -7.6 | 14.2* | -16.4 | 2.5
CCCCNC(=O)C(=O)N/N=C/c1ccc(OCC(=O)Nc2cccc(OC)c2)c(OC)c1 | -3.6 | 10.6* | 13.5 | 0.0
O=C(O)C(c1ccccc1)c1ccccc1 | -6.2 | 0.8 | -1.2 | 4.0
Brc1ccc(Nc2nc(-c3cccnc3)cs2)cc1 | 28.1 | 21.4* | 27.3 | 2.0
SMILES | EBI2 antag | GRIN3A LBD mod | MPTP block | SENP1 FRET inh
COc1cccc(C(=O)Nc2ccc3c(C)cc(=O)oc3c2)c1 | -7.8 | 9.9 | 1.5 | 1.1
O=C(/C=C/c1ccc(Cl)cc1)Nn1c(-c2cccs2)nc2ccccc2c1=O | 10.5 | 13.5* | 19.0 | -1.0
Cc1[nH]n(-c2ccccc2)c(=O)c1C=Nc1ccc(S(N)(=O)=O)cc1 | -7.3 | -0.4 | -0.2 | 2.5
COc1ccc(NC(=O)c2cccnc2NCCc2ccccc2)cc1 | -21.9 | 18.0* | 1.2 | -0.2
O=S(=O)(c1ccccc1)c1cnc(-c2ccccc2)nc1N1CCCC1 | 18.1 | -0.9 | -1.2 | 1.4
O=c1c2ccccc2nnn1CSc1ccccc1F | 0.3 | 11.4* | 1.9 | 9.7
S=C(NNC(=S)Nc1ccccc1)Nc1ccccc1 | 18.4 | 34.5* | 7.0 | 2.2
COc1ccc(N2C(=O)CC(Sc3ccccc3C(=O)O)C2=O)c([N+](=O)[O-])c1 (stereo not drawn) | 1.2 | -1.9 | -0.5 | 1.5
O=C(CCCOc1ccc(Cl)cc1Cl)N/N=C/c1ccc(Cl)cc1 | 8.6 | 8.1 | 4.6 | 1.7
N#CCC(=O)N/N=C/c1cn(Cc2ccc(Cl)c(Cl)c2)c2ccccc12 | 5.5 | 30.9* | 5.4 | 0.2
O=C(CCc1nc2cccnc2n1Cc1ccccc1)NCCc1ccc(Cl)cc1 | 11.3 | 11.0* | 0.5 | 0.2
COc1ccc(C(=O)O/N=C(\N)c2ccc(Br)cc2)cc1 | 2.5 | 20.0* | 0.6 | 3.9
Cn1c(-c2ccccc2)c(Sc2ccccc2)c2cc(-c3ccc4cc[nH]c4c3)ccc21 | 2.4 | . | 1.1 | -1.3
Cc1nc2ccccc2nc1N/N=C/c1ccc(O)cc1 | 6.2 | 11.5* | 0.1 | -55.4
O=C(NC(=S)Nc1ccc(NC(=O)c2ccco2)cc1)c1ccccc1 | -10.1 | 2.1 | -3.4 | 3.0
CCOc1ccc2c(c1)C(N(CCN1CCOCC1)C(=S)Nc1ccccc1OC)CC(C)(C)O2 (stereo not drawn) | -5.0 | -0.9 | 3.5 | 0.2
COc1ccccc1-c1nnc(SCC(=O)NCc2c(C)c(Cl)cc(C(C)C)c2O)o1 | 28.4 | 23.0* | 18.2 | 1.8
Cc1ccc2nc(-c3ccc(SCC(=O)Nc4ccc5c(c4)OCCO5)nc3)[nH]c2c1 | 26.6 | 25.8* | -2.6 | -0.4
COc1cc(CNC(=O)c2cc(-c3cc(F)ccc3OC(C)C)n[nH]2)cc(OC)c1 | 8.2 | . | -0.4 | 1.7
CC1(C(=O)NS(=O)(=O)c2ccccc2)CCN1C(=O)c1ccccc1CCc1ccccc1 (stereo not drawn) | 15.1 | . | 0.9 | 2.5
CCC(C(=O)OCC(=O)Nc1cccc(C(C)=O)c1)c1ccccc1 (stereo not drawn) | -4.4 | 3.0 | 2.9 | 3.8
Cn1c(SC/C=C/c2ccccc2)nnc1-c1ccco1 | 6.7 | 12.3* | -8.2 | 1.7
CCc1ccc2c(c1)C(=O)c1ccccc1C2=O | 1.9 | 17.6* | 1.4 | 1.7
O=C(N/N=C/c1[nH]c2ccccc2c1Cl)c1cccc(Br)c1 | 17.9 | 12.1* | 15.3 | -0.7
CCOc1ccc(CCNC(=O)c2nnn(CC(=O)Nc3ccccc3C)c2N)cc1OCC | -17.8 | 11.9* | -1.5 | 1.1
SMILES | EBI2 antag | GRIN3A LBD mod | MPTP block | SENP1 FRET inh
C[C@@H]1CN([C@@H](C)CO)C(=O)c2cc(NC(=O)Nc3ccc(F)cc3)ccc2O[C@@H]1CN(C)Cc1ccc(Oc2ccccc2)cc1 | -17.6 | 11.6* | 1.6 | 2.1
O=C1C=C(c2ccc3c(c2)OCO3)C[C@@H](c2ccc(F)cc2)C1 | 11.7 | -1.2 | -0.2 | -3.0
Cc1ccc2oc(-c3ccc(NC(=O)c4ccc5c(c4)OCO5)cc3)nc2c1 | -4.0 | 21.8* | 1.2 | -2.5
COc1ccc(C(C)(C)NC(=O)C2CCC(=O)N(C3CC3)C2)cc1OC (stereo not drawn) | -1.4 | -0.6 | 0.3 | 0.4
CCCCN(Cc1cc2cc(C)ccc2[nH]c1=O)C(=O)c1ccccn1 | -5.2 | -0.7 | 0.7 | 1.9
Cc1ccc(C(=O)NC(=S)Nc2ccc(NC(=O)c3cccs3)cc2)cc1[N+](=O)[O-] | 1.6 | 30.7* | 3.5 | 0.3
COc1ccc(COC(=O)c2cccc(S(=O)(=O)N3CCCC3)c2)cc1F | 1.4 | 15.0* | 0.7 | 0.2
O=C(NCCCn1cccn1)c1cc(COc2ccc(F)cc2Cl)on1 | -4.4 | 0.3 | 0.6 | 0.2
